Sampled rows, rich in hits. Any-hit rate of the full collection: about 2.3%.
MCL1 BIM primary: disrupts human MCL1 binding to BIM-BH3 peptide | GST-MCL1 / FITC-Bim-BH3 fluorescence polarization | inhibition, % at 10.9 µM | Q07820 | AID 2057 | 320,000 compounds, 0.68% hits;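 active = inhibition above the mean inhibition of all tested compounds plus 3 SD, set per campaign, cut at about 40% in these data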;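 also: 0% = DMSO wells and 100% = unlabeled Bim-BH3 peptide control; higher means more loss of mP so more displacement of Bim peptide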
Target sequence (Q07820 whole entry, looked up): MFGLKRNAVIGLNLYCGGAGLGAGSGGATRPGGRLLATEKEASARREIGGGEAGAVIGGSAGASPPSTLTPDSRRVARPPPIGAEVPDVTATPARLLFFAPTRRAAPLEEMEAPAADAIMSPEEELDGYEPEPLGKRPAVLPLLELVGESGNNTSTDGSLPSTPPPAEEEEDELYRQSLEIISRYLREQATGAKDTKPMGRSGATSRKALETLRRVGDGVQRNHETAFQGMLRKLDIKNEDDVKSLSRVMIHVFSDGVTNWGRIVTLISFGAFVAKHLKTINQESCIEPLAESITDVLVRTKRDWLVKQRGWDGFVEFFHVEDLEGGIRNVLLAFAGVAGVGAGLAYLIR
DSG3 Ab inh: inhibitors of pemphigus antibody binding to human desmoglein-3; P32926; DSG3-coupled beads, scFv-anti-DSG3-GFP binding, flow cytometry; stronger effect = lower value; binding (percent of control), % at 10 µM; 310,000 compounds, 0.48% hits; AID 588358;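 active = binding more than 3 SD below its plate's average and above zero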
T cell modulator: T cell immune modulation candidate. 2C CD8+ T cell-vesicle binding, flow cytometry; stronger effect = lower value. 330,000 compounds, 0.068% hits. response (vesicle binding), % at 7 µM;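 active = response, share of CD8 T cells binding vesicles, and their 90th percentile fluorescence all below set limits, cut at about 80% in these data, passing the limit was not always enough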;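 also: values below 100% mean blocked vesicle binding to the CD8+ T cells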
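Benchmarks: naked versus QL9-loaded vesicles / Assay system: purified 2C TCR transgenic mouse naive CD8+ T cells / Technique: high-throughput flow cytometry with anti-B7-1 and anti-CD8 staining / Timing: Cell–vesicle co-incubation 1.5 h at 37 °C, staining 20 min on ice / Read-out: percent CD8+ FL2 mean versus row control / Probe or stimulus: QL9-loaded Drosophila micro-vesicles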
Mcl-1 Bim block: human Bim-Mcl-1 interaction inhibition. Q07820. Bead-based flow cytometry, Bim peptide-Mcl-1 binding. inhibition, % at 10 µM. 190,000 compounds, 0.1% hits. AID 1009; in the data active = inhibition above about 40%;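 also: 0% = no compound tracer wells and 100% = peptide blocker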
Mcl1-Bid inh: Mcl-1/Bid interaction inhibition; AID 1021; inhibition, % at 21.7 µM; Q07820; 220,000 compounds, 0.97% hits; TR-FRET Mcl-1/Bid-Dy647 peptide binding, 1536-well;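 active = compounds that cut the binding signal by more than half at the single screening dose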;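 also: His-tagged Mcl-1 with europium anti-His antibody binding Bid BH3 peptide; 0% = Mcl-1 plus peptide wells and 100% = peptide-only wells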
Mcl1 Noxa PPI: Mcl-1/Noxa interaction inhibition; Q07820; TR-FRET Mcl-1/Noxa peptide binding, 2 h; inhibition, % at 21.7 µM; 220,000 compounds, 1.5% hits; AID 1022;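 active = compounds that cut the protein-peptide binding signal by more than 50% relative to plate controls in a single-dose test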;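 also: His-tagged Mcl-1 with rhodamine Noxa BH3 peptide and terbium anti-His antibody; 0% = Mcl-1 plus Noxa peptide wells and 100% = peptide-only wells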
* marks the source's active call; other numbers are inactive results; i = inactive; · = not tested or not shown; ! = not confirmed by another sample.

SMILES	MCL1 BIM primary	DSG3 Ab inh	T cell modulator	Mcl-1 Bim block	Mcl1-Bid inh	Mcl1 Noxa PPI
COC(=O)C(O)(c1c[nH]c2ccccc12)C(F)(F)F (configuration not stated)	1	·	374	-1	-10	4
COc1ccc(CN2C(=O)NC(=O)/C(=C\c3ccco3)C2=O)cc1	-21	67*	476	4	-76	12
C[C@]12CCC3C(CC[C@H]4C[C@@H](O)CC[C@]34C)C1C[C@@H](O)C2=O (some centres not stated)	·	·	428	·	·	·
Clc1ccc(COC(Cn2ccnc2)c2ccc(Cl)cc2Cl)c(Cl)c1 (configuration not stated)	-3	104	0.0*!	-1	8	-81
CCOC(=O)c1c(-n2c(C)cc(/C=C3/C(=O)NC(=O)N(CC)C3=O)c2C)sc2c1CCCC2	-2	81	207	·	·	·
CN(Cc1ccccc1)C(=C(Cl)Cl)/C(=C1/NCCN1Cc1ccc(Cl)nc1)[N+](=O)[O-]	8	100	358	-1	7	8
Cc1ccc2c(c1N)C(=O)c1ccccc1C2=O	42*	107	459	·	·	·
N=C1c2ccccc2CN1c1ncccn1	7	110	316	1	-8	4
C=C(C=O)CC1CC(O)[C@]2(C)OC3CC4OC5C[C@]6(C)O[C@]7(C)CCC8OC9C[C@]%10(C)OC%11C(C)=CC(=O)OC%11CC%10OC9C[C@@H](C)C8OC7CC6O[C@]5(C)CC5OC5C4OC3CC2O1 (some centres not stated)	15	104	679	-3	78*	10
CC(C)N(Cc1ccco1)/N=C/c1c(O)n(Cc2ccccc2)c(=O)[nH]c1=O	6	·	i	·	-16	-1
O=C(O)CCn1cc(C=C2C(=O)NC(=S)NC2=O)c(-c2cc3ccccc3oc2=O)n1	·	99	·	2	5	81*
CC(C)C1(C)N=C(c2ncccc2C(=O)O)NC1=O (configuration not stated)	7	105	488	-1	85*	2
COc1ccc(-n2c(/C=C/c3ccc(O)c(OC)c3)nc3ccccc3c2=O)cc1	-8	104	404	·	·	·
Nc1c(C(=O)NCc2ccco2)c2nc3ccccc3nc2n1Cc1ccccc1	-8	103	90	3	4	34
CCCc1nnc(NC(=O)CCC(=O)N2CCC3(CC2)OCCO3)s1	44*	107	488	·	-3	-11
O=c1c2ccccc2nc(-c2ccco2)n1-c1ccccn1	2	108	117	-4	-31	1
Cc1ccc(/C=C2\C(=O)NC(=S)N(c3ccc(F)cc3)C2=O)o1	·	112	222	·	·	·
CCOC(=O)c1c(-n2c(C)cc(C=C3C(=O)NC(=S)NC3=O)c2C)sc2c1CCCC2	-24	93	152	-5	38	80*
COc1ccc2[nH]c(C)c(CCNCc3cccnc3)c2c1	41*	·	150	·	·	·
CN(C)[C@@H]1C(=O)C(C(N)=O)=C(O)[C@@]2(O)C(=O)C3=C(O)c4c(O)ccc(Cl)c4[C@@](C)(O)[C@H]3C[C@@H]12	14	90	292	·	·	·
C[C@]12CC[C@H](O)CC1C(=O)CC1C2CC[C@@]2(C)C1CC[C@@H]2O (some centres not stated)	·	99	292	·	·	·
COc1cc2c(C(=O)N3CCN(C)CC3)c(C)n(C)c2cc1Br	42*	104	122	-7	-2	6
O[C@@H]1CCCC[C@H]1N1CCC(c2ccccc2)CC1	-3	108	456	0	2	8
CN1CCC(N(C)c2nc(-c3ccccc3)nc3ccccc23)CC1	2	109	483	0	5	52*
COc1cc(C=NNC(=S)Nc2ccc(S(=O)(=O)N3CCCCC3)cc2)cc(OC)c1OC	·	100	·	·	·	·
SMILES	MCL1 BIM primary	DSG3 Ab inh	T cell modulator	Mcl-1 Bim block	Mcl1-Bid inh	Mcl1 Noxa PPI
C=CC1CN2CCC1CC2C(O)c1ccnc2ccccc12 (configuration not stated)	·	99	·	·	·	·
O=C1NC(=S)N(Cc2ccco2)C(=O)/C1=C\c1cccs1	·	·	·	2	97*	97*
O=C1NC(=S)NC(=O)C1=Cc1cccn1-c1ccc(O)cc1	·	66*	·	0	-38	76*
COc1ccc(Cn2c(N)c(C(=O)NCc3ccco3)c3nc4ccccc4nc32)cc1	-17	101	385	6	40	71*
COC(=O)C1=C(c2ccc(Cl)c(C(F)(F)F)c2)C[C@@H]2CC[C@H]1N2C(=O)NCCCOC(C)C	-1	80	414	·	·	·
Cc1ccc(N2C(=O)/C(=C/N3CCN(C(=O)c4ccco4)CC3)C(=O)NC2=S)cc1C	-1	107	349	0	-41	8
Cc1nn(Cc2ccccc2Cl)c(C)c1C(=O)OCC(=O)NC1CCCC(C)C1C (configuration not stated)	-21	97	259	-6	-7	19
CCOC(=O)c1cc(C(O)(C(=O)OC)C(F)(F)F)c(/N=C/N(C)C)o1 (configuration not stated)	4	95	500	0	-23	86*
COC(=O)c1c(C)[nH]c(C(=O)C(Cc2ccccc2)N(C)C)c1C (configuration not stated)	2	·	169	-2	-45	-1
C=CCN1CC[C@]23c4c5ccc(O)c4O[C@H]2C(=O)CC[C@@]3(O)[C@H]1C5	5	99	436	0	-13	-1
COc1cccc(CC(=O)N2CCN(Cc3cccc(Cl)c3)CC2)c1	-2	-53*	174	·	·	·
COc1ccc(CN2C(=O)NC(=O)/C(=C/c3ccc([N+](=O)[O-])s3)C2=O)cc1	26	98	54	·	5	65*
O=C(O)CCn1cc(C=C2C(=O)NC(=S)NC2=O)c(-c2ccccc2)n1	-10	100	272	2	-52	62*
CC12CCC(=O)C=C1CC(N1CC1)C1C2CCC2(C)C(O)CCC12 (configuration not stated)	·	104	·	·	·	·
O=C(Nc1nc(-c2ccccc2)c(-c2ccccc2)s1)c1ccc(S(=O)(=O)N(CCCl)CCCl)cc1	6	94	217	0	-36	-57
CCOC(=O)NC1CCc2cc(OC)c(OC)c(OC)c2-c2ccc(OC)c(=O)cc21 (configuration not stated)	·	86	·	·	·	·
COc1cccc(N2CCN(Cc3cccc(Cl)c3)CC2)c1	-3	99	271	-5	-20	20
C=CP(=O)(O)c1ccccc1	8	102	274	-1	55*	29
COc1cc2c(cc1O)C[C@H]1NCCc3cc4c(c-2c31)OCO4	24	99	264	6	-28	79*
Cc1ccc(N2C(=O)NC(=O)/C(=C\c3ccc(N4CCOCC4)cc3)C2=O)cc1	2	·	288	-1	-50	16
O=c1[nH]c(Cl)ccc1CN1CCOCC1	-2	104	252	·	·	·
Cc1ccc(N2C(=O)NC(=O)/C(=C\c3ccc([N+](=O)[O-])o3)C2=O)cc1	38	·	153	0	17	70*
